Values after ≈ are worked out from the molar mass of the structure shown. Active and inactive are the calls of the source. No cut-off for these calls is given here.
Assays:
[1] = Selectivity index, ratio of IC50 for african green monkey (Cercopithecus aethiops) Vero cells to IC50 for chloroquine-sensitive Plasmodium falciparum D6; format: toxicity, cell-based; conditions: read-out: Ratio IC50
[2] = system: Leishmania donovani; assay: Antileishmanial activity against Leishmania donovani promastigotes after 48 hrs by alamar blue assay; format: functional, organism-based
[3] = system: Vero; assay: Cytotoxicity against african green monkey kidney Vero cells; format: cell-based; conditions: Chlorocebus sabaeus
[4] = Selectivity index, ratio of IC50 for african green monkey (Cercopithecus aethiops) Vero cells to IC50 for chloroquine-resistant Plasmodium falciparum W2; format: toxicity, cell-based; conditions: read-out: Ratio IC50
[5] = system: Plasmodium falciparum; assay: Antimalarial activity against chloroquine-resistant Plasmodium falciparum W2 by LDH assay; format: functional, organism-based
[6] = system: RAW264.7; assay: Cytotoxicity against mouse RAW264.7 cells after 2 days by MTT assay; format: cell-based; conditions: RAW264.7, 48 h
Outline: (§1)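 MTT viability assay, run on CHO-ICAM-1 cells and, separately, on RAW 264.7 cells. IC50 in µg/mL, mean ± SEM of three determinations.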

[7] = system: RAW264.7; assay: Inhibition of iNOS production in LPS-activated mouse RAW264.7 cells after 20 hrs; format: functional, cell-based; conditions: RAW264.7, 20 h
Outline: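 iNOS assay in RAW 264.7 cells, with L-NMMA, APDC and dexamethasone as reference inhibitors. IC50 in µg/mL, mean ± SEM of three determinations.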

[8] = Specific index, ratio of IC50 for mouse RAW264.7 to IC50 for iNOS production in mouse RAW264.7
Outline: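 Index calculated as the MTT IC50 in RAW 264.7 cells divided by the iNOS IC50 in the same cells.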

[9] = Inhibition of protein biosynthesis in mouse Krebs cells assessed as renilla luciferase activity at 2 uM after 1 hr by translation assay relative to control; format: functional
Outline: (§2)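 In vitro Krebs cell translation system read by firefly and renilla luciferase. Compounds at 10 or 2 µM; anisomycin 10 µM as reference and 0.5% DMSO as vehicle control. Values are average luciferase activity relative to control.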

[10] = target: Intercellular adhesion molecule (ICAM-1), Integrin alpha-L/beta-2 (Homo sapiens, UniProt P05107+P05362+P20701); assay: Inhibition of LFA1/ICAM1-mediated adhesion of HL60 cells to CHO-ICAM1 cells; format: cell-based, HL-60
Outline: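 Secondary LFA-1/ICAM-1-mediated adhesion assay using HL-60 cells and CHO-ICAM-1 cells, with cytochalasin B as standard. IC50 in µg/mL, mean ± SEM of three determinations.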

[11] = Inhibition of protein biosynthesis in mouse Krebs cells assessed as firefly luciferase activity at 2 uM after 1 hr by translation assay relative to control; format: functional; outline: as §2
[12] = target: Intercellular adhesion molecule (ICAM-1), Integrin alpha-L/beta-2 (Homo sapiens) (UniProt P20701+P05362+P05107); assay: Inhibition of LFA1/ICAM1-mediated HL60 cell aggregation; format: cell-based; conditions: HL-60
Outline: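 Primary screen for LFA-1/ICAM-1-mediated cell aggregation run together with an XTT cell-proliferation read-out. Aggregation potency is reported as a minimum inhibitory concentration in µg/mL.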

[13] = Inhibition of protein biosynthesis in mouse Krebs cells assessed as renilla luciferase activity at 10 uM after 1 hr by translation assay relative to control; format: functional; outline: as §2
[14] = Specific index, ratio of IC50 for human HL60 cells to MIC for LFA1/ICAM1; format: functional, HL-60
Outline: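 Index calculated as XTT-assay IC50 (µg/mL) divided by the MIC from the LFA-1/ICAM-1-mediated aggregation primary screen (µg/mL). XTT IC50 values are given as mean ± SEM of three determinations.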

[15] = system: CHO; assay: Cytotoxicity against CHO cells transfected with ICAM1 by MTT assay; format: cell-based; conditions: Cricetulus griseus; outline: as §1
[16] = system: SK-OV-3; assay: Cytotoxicity against human SKOV3 cells after 48 hrs by neutral red staining; format: functional, cell-based; conditions: SK-OV-3, 48 h
Outline: (§3)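 Human tumour lines: SK-MEL (malignant melanoma), KB (epidermal carcinoma), BT-549 (ductal carcinoma) and SK-OV-3 (ovary carcinoma). Compounds tested up to a maximum of 10 µg/mL, with doxorubicin as reference. IC50 given in µg/mL as mean ± SEM of three determinations.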

[17] = system: HeLa; assay: Inhibition of protein synthesis in human HeLa cells at 2 uM by [35S]methionine metabolic labeling study; format: functional
[18] = system: HL-60; assay: Cytotoxicity against human HL60 cells by XTT assay; format: cell-based
Outline: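 XTT proliferation read-out combined with the primary assay for inhibitors of LFA-1/ICAM-1-mediated cell aggregation. IC50 in µg/mL, mean ± SEM of three determinations.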

[19] = system: KB; assay: Cytotoxicity against human KB cells after 48 hrs by neutral red staining; format: functional, cell-based; outline: as §3
[20] = system: SK-MEL; assay: Cytotoxicity against human SK-MEL cells after 48 hrs by neutral red staining; format: functional, cell-based; outline: as §3
[21] = system: HeLa; assay: Inhibition of translation in human HeLa cells at 10 uM by 35S-methionine metabolic labeling study; format: functional, cell-based
[22] = system: BT-549; assay: Cytotoxicity against human BT549 cells after 48 hrs by neutral red staining; format: functional, cell-based; conditions: BT-549, 48 h; outline: as §3
[23] = system: Plasmodium falciparum; assay: Antimalarial activity against chloroquine-sensitive Plasmodium falciparum D6 by LDH assay; format: functional, organism-based
[24] = Inhibition of protein biosynthesis in mouse Krebs cells assessed as firefly luciferase activity at 10 uM after 1 hr by translation assay relative to control; format: functional; outline: as §2
[25] = system: HeLa; assay: Inhibition of protein synthesis in human HeLa cells assessed as translation at 2 uM by [35S]methionine metabolic labeling study; format: functional; design: scale not given: the % may be the effect or the level left
[26] = system: HeLa; assay: Inhibition of translation in human HeLa cells at 2 uM by 35S-methionine metabolic labeling study; format: functional, cell-based
[27] = Inhibition of protein biosynthesis in mouse Krebs cells assessed as firefly luciferase activity at 0.4 uM after 1 hr by translation assay relative to control; format: functional
Outline: (§4)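 In vitro Krebs cell-extract translation system with firefly and Renilla luciferase read-outs, reported as average relative luciferase values. Compounds were tested at fixed concentrations (0.4–10 µM). DMSO (0.5%) served as vehicle control.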

[28] = system: HeLa; assay: Inhibition of translation in human HeLa cells at 0.4 uM by 35S-methionine metabolic labeling study; format: functional, cell-based
[29] = Inhibition of protein biosynthesis in mouse Krebs cells assessed as renilla luciferase activity at 0.4 uM after 1 hr by translation assay relative to control; format: functional; outline: as §4

Sequence of Intercellular adhesion molecule (ICAM-1), Integrin alpha-L/beta-2 (P20701 whole entry): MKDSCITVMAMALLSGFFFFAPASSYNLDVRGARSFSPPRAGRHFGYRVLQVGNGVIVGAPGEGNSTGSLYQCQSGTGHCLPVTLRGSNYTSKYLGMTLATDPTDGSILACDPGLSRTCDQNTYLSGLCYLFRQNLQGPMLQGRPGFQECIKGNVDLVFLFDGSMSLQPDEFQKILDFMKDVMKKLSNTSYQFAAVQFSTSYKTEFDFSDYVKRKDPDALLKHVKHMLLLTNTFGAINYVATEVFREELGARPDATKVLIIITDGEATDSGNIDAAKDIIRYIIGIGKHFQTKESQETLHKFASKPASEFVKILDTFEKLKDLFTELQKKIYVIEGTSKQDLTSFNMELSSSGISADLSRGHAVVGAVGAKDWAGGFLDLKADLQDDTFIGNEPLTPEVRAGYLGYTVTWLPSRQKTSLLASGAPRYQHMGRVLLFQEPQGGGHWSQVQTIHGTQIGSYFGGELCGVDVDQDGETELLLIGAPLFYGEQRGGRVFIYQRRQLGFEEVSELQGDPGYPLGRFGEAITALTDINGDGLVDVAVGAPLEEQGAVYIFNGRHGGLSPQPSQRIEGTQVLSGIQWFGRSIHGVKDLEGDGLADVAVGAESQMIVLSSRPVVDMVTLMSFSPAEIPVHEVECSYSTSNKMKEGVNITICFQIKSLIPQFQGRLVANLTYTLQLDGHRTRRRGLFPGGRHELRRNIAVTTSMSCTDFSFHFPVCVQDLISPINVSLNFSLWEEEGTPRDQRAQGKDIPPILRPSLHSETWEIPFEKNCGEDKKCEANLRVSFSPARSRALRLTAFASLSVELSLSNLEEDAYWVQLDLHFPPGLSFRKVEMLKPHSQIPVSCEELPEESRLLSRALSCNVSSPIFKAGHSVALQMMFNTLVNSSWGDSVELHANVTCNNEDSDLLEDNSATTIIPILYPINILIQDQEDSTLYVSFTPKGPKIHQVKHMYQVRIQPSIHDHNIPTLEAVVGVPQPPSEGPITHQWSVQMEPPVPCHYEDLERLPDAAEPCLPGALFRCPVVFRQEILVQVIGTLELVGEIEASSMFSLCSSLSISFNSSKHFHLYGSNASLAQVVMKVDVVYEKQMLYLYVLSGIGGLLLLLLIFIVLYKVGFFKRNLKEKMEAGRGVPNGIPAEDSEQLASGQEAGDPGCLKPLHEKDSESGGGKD
Sequence of Intercellular adhesion molecule (ICAM-1), Integrin alpha-L/beta-2 (P05362 whole entry): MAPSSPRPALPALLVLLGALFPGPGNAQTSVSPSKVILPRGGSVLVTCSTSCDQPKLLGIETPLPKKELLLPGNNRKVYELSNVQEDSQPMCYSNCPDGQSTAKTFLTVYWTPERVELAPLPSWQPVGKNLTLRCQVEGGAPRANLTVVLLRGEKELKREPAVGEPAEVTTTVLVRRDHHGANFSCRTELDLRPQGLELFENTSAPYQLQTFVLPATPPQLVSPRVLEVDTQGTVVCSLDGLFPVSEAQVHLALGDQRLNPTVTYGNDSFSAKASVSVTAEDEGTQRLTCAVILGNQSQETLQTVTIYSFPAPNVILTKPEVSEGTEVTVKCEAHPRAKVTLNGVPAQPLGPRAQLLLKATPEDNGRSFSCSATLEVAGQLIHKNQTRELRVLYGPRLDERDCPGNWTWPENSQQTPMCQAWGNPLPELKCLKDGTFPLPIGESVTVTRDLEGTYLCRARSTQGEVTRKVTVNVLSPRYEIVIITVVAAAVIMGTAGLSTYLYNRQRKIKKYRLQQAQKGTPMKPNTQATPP
Sequence of Intercellular adhesion molecule (ICAM-1), Integrin alpha-L/beta-2 (P05107 whole entry): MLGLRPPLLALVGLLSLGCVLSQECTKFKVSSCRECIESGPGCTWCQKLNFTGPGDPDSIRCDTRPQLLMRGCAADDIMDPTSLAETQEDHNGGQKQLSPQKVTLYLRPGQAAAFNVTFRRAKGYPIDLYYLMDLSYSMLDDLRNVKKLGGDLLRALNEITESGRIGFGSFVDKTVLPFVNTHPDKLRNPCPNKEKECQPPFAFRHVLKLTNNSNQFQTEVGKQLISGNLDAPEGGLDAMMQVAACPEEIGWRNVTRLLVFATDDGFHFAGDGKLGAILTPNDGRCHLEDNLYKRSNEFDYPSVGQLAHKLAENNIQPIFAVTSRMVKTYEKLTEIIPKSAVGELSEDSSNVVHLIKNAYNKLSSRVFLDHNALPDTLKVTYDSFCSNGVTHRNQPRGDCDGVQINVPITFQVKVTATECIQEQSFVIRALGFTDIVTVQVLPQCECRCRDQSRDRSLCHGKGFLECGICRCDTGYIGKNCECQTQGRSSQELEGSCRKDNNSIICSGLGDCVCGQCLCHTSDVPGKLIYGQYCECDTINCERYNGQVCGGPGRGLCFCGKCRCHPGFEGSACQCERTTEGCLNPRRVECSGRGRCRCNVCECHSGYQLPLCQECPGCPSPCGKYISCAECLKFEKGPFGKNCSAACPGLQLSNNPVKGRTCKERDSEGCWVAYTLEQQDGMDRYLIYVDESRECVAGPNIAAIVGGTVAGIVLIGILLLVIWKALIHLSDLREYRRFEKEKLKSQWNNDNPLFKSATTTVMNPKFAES

| Compound | selectivity ratio [1] | IC50 [2] [µg/mL] | IC90 [2] [µg/mL] | IC50 [3] [µg/mL] | selectivity ratio [4] | IC50 [5] [µg/mL] | IC50 [6] [µg/mL] | IC50 [7] [µg/mL] | Ratio [8] | Activity [9] | IC50 [10] [µM] | Activity [11] | MIC [12] [µg/mL] | Ratio [14] | IC50 [15] [µg/mL] | IC50 [16] [µg/mL] | inhibition at 2 µM [17] [%] | IC50 [18] [µg/mL] | IC50 [19] [µg/mL] | IC50 [20] [µg/mL] | also measured |
| --- | --- | --- | --- | --- | --- | --- | --- | --- | --- | --- | --- | --- | --- | --- | --- | --- | --- | --- | --- | --- | --- |
| C[C@@H]1CC[C@H]2[C@@H](C)C(=O)O[C@@H]3O[C@@]4(C)CC[C@@H]1[C@]32OO4 [ARTEMISININ] | > 699 | 36 (≈ 128 µM) | > 50 | > 10 | > 1180 | 0.0085 (≈ 0.0301 µM) |  |  |  |  |  |  |  |  |  |  |  |  |  |  |  |
| N.S=C(S)N1CCCC1 [PYRROLIDINE DITHIOCARBAMIC ACID, AMMONIUM SALT] |  |  |  |  |  |  | < 0.4 | 21 | <0.02 |  |  |  |  |  |  |  |  |  |  |  |  |
| CC[C@@H](C)C(=O)O[C@H]1C(=O)O[C@@H]2C[C@H]3C(C)=C[C@H](O)[C@@H](O)[C@]3(C)[C@H]3[C@@H](O)[C@@H](O)[C@]4(C)OC[C@]32[C@@H]14 | 3060 | 25 (≈ 52 µM) | > 50 | 10 (≈ 20.8 µM) | 1180 | 0.00853 (≈ 0.0178 µM) | 4.2 (≈ 8.74 µM) | 6.5 (≈ 13.5 µM) | 0.6 | 0.57 | > 52 | 0.35 | 0.26 (≈ 0.541 µM) | 2.7 | 2.5 (≈ 5.2 µM) | 0.8 (≈ 1.66 µM) | 96.5 | 0.7 (≈ 1.46 µM) | 1.9 (≈ 3.95 µM) | 1.9 (≈ 3.95 µM) | Activity [13]: 0.09; Activity [21]: Active; IC50 [22]: 1.7 µg/mL (≈ 3.54 µM); IC50 [23]: 0.00327 µg/mL (≈ 0.0068 µM); Activity [24]: 0.05; Activity [25]: 3.5% |
| CC[C@@H](C)C(=O)O[C@H]1C(=O)O[C@@H]2C[C@H]3C(C)=CC(=O)[C@@H](O)[C@]3(C)[C@H]3[C@@H](OC(C)=O)[C@H](OC(C)=O)[C@]4(C)OC[C@]32[C@@H]14 | > 7.4 | > 50 | > 50 | > 23.8 | > 14 | 1.7 (≈ 3.02 µM) | 24 (≈ 42.7 µM) | 23 (≈ 40.9 µM) | 1 | 0.87 | > 44.4 | 1.34 | 20.8 (≈ 37 µM) | 1.9 | 39 (≈ 69.3 µM) | > 10 | 0 | 40 (≈ 71.1 µM) | > 10 | > 10 | Activity [26]: inactive; Activity [13]: 0.52; Activity [21]: inactive; IC50 [22]: > 10 µg/mL; IC50 [23]: 3.2 µg/mL (≈ 5.69 µM); Activity [24]: 0.42; Activity [25]: 100% |
| CC[C@@H](C)C(=O)O[C@H]1C(=O)O[C@@H]2C[C@H]3C(C)=CC(=O)[C@@H](O)[C@]3(C)[C@H]3[C@@H](O)[C@H](O)[C@]4(C)OC[C@]32[C@@H]14 [SIMALIKALACTONE D] | 750 | 0.035 (≈ 0.0731 µM) | 0.2 (≈ 0.418 µM) | 2.3 (≈ 4.81 µM) | 613 | 0.00367 (≈ 0.00767 µM) | 0.08 (≈ 0.167 µM) | 0.76 (≈ 1.59 µM) |  | 0.09 | > 52.2 | 0.05 | 0.01 (≈ 0.0209 µM) | 2.5 | 0.032 (≈ 0.0669 µM) | 0.3 (≈ 0.627 µM) | 98.5 | 0.025 (≈ 0.0522 µM) | 1 (≈ 2.09 µM) | 0.28 (≈ 0.585 µM) | Activity [26]: Active; Activity [27]: 0.17; IC50 [22]: 0.3 µg/mL (≈ 0.627 µM); Activity [28]: Active; IC50 [23]: 0.003 µg/mL (≈ 0.00627 µM); Activity [29]: 0.25; Activity [25]: 1.5% |
| N=C(N)c1ccc(OCCCCCOc2ccc(C(=N)N)cc2)cc1 [PENTAMIDINE] |  | 1.6 (≈ 4.7 µM) | 3.5 (≈ 10.3 µM) |  |  |  |  |  |  |  |  |  |  |  |  |  |  |  |  |  |  |

Reference: ChEMBL document CHEMBL1151198, “A new antimalarial quassinoid from Simaba orinocensis” (J Nat Prod, 2004)
